In ChEMBL document CHEMBL1123390, “3-Hydroxy-3-methylglutaryl-coenzyme A reductase inhibitors. 3. 7-(3,5-Disubstituted [1,1'-biphenyl]-2-yl)-3,5-dihydroxy-6-heptenoic acids and their lactone derivatives” (J Med Chem, 1986):

What was measured:
[1] = biological target: T1, 3-hydroxy-3-methylglutaryl-coenzyme A reductase (Rattus norvegicus) (UniProt P51639); experiment: Inhibitory potency against purified rat liver HMG-CoA reductase relative to compactin
T1 sequence (whole entry): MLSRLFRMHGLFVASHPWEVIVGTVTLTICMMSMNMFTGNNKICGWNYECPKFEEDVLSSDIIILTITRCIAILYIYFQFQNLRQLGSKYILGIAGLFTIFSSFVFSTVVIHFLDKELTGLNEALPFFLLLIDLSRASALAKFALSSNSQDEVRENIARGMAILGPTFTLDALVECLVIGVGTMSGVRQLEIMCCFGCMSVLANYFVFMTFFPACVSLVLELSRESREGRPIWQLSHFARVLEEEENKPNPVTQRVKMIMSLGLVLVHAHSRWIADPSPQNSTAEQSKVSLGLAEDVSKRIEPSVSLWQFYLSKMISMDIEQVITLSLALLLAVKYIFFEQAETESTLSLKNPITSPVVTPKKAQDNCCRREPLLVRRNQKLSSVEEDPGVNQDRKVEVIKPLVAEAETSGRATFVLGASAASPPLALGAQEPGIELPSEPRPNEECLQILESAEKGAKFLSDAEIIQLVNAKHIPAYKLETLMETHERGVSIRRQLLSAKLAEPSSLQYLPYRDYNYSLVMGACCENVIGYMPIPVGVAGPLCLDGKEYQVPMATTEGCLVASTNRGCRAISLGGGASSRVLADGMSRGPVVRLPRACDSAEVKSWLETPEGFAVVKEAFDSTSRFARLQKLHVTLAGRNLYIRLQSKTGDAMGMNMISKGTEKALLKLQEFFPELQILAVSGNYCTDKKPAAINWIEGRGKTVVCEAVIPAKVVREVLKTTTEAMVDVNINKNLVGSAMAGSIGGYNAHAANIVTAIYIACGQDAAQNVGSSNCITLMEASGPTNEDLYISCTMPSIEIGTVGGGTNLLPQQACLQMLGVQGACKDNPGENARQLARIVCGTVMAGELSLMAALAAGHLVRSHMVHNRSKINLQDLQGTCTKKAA

[2] = biological target: T2, 3-hydroxy-3-methylglutaryl-coenzyme A reductase (Rattus norvegicus, UniProt P51639); experiment: Inhibition of solubilized partially purified rat liver HMG-CoA reductase
T2 sequence (P51639 whole entry): T1 sequence (whole entry)
Outline: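 Enzyme inhibition was tested at four or five test-compound concentrations, and percentage inhibition was plotted against concentration. IC50 came from a straight line fitted to these points by least squares. The full protocol is given in part 1 of the series.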

Compound | Relative potency [1] | IC50 [2]
O=C1C[C@H](O)C[C@@H](/C=C/c2ccccc2-c2ccccc2)O1 | 0.63 | 
Cc1cc(C)c(/C=C/[C@@H]2C[C@@H](O)CC(=O)O2)c(-c2ccc(F)c(C)c2)c1 (stereo in doubt; 110(-)) [listing 1 of 2 here] | 0.18 | 
O=C1C[C@H](O)C[C@@H](/C=C/c2c(F)cc(F)cc2-c2ccc(F)cc2)O1 | 3.5 | 860 nM
O=C1C[C@H](O)C[C@@H](/C=C/c2c(Cl)cc(Cl)cc2-c2ccc(Cl)cc2)O1 | 58 | 36 nM
Cc1cc(-c2cccc(Cl)c2/C=C/[C@@H]2C[C@@H](O)CC(=O)O2)ccc1F | 40 | 30 nM
O=C1C[C@H](O)CC(CCc2c(Cl)cc(Cl)cc2Cc2ccccc2)O1 (some centres undefined) | 4.3 | 530 nM
O=C1C[C@H](O)C[C@@H](/C=C/c2ccc(Cl)cc2Cl)O1 | 0.06 | 
O=C1C[C@H](O)C[C@@H](/C=C/c2c(Cl)cc(Cl)cc2-c2ccc(F)cc2)O1 (stereo in doubt; 100) [listing 1 of 2 here] |  | 24 nM
Cc1cc(C)c(/C=C/[C@@H]2C[C@@H](O)CC(=O)O2)c(-c2ccc(F)c(C)c2)c1 (stereo in doubt; 110(-)) [listing 2 of 2 here] |  | 7300 nM
Cc1cc(C)c(/C=C/[C@@H]2C[C@@H](O)CC(=O)O2)c(-c2cc(C)c(F)c(C)c2)c1 | 150 | 10 nM
O=C1C[C@H](O)CC(CCc2ccccc2-c2ccccc2)O1 (some centres undefined) | 0.44 | 44000 nM
Cc1cc(Cl)c(/C=C/[C@@H]2C[C@@H](O)CC(=O)O2)c(-c2ccc(F)c(C)c2)c1 | 92 | 13 nM
COc1ccc(-c2cc(Cl)cc(Cl)c2/C=C/[C@@H]2C[C@@H](O)CC(=O)O2)cc1 | 2.6 | 470 nM
O=C1C[C@H](O)C[C@@H](/C=C/c2c(Cl)cc(Cl)cc2-c2cc(Cl)cc(Cl)c2)O1 | 78 | 37 nM
Cc1cc(C)c(CCC2C[C@@H](O)CC(=O)O2)c(-c2ccc(F)c(C)c2)c1 (some centres undefined) | 45 | 22 nM
Cc1cc(C)c(/C=C/[C@@H]2C[C@@H](O)CC(=O)O2)c(-c2ccc(F)c(C)c2)c1 (stereo in doubt; 110 (+)) [listing 1 of 2 here] |  | 7.6 nM
Cc1cc(-c2cc(Cl)cc(C)c2/C=C/[C@@H]2C[C@@H](O)CC(=O)O2)ccc1F | 233 | 6 nM
Cc1cc(C)cc(-c2cc(Cl)cc(Cl)c2/C=C/[C@@H]2C[C@@H](O)CC(=O)O2)c1 | 115 | 13 nM
Cc1cc(C)c(/C=C/[C@@H]2C[C@@H](O)CC(=O)O2)c(-c2ccc(F)c(C)c2)c1 (stereo in doubt; 110 (+)) [listing 2 of 2 here] | 289 | 
Cc1cc(C)c(/C=C/[C@@H]2C[C@@H](O)CC(=O)O2)c(-c2ccc(F)c(C)c2)c1 (stereo in doubt; 110) [listing 1 of 2 here] |  | 7 nM
Cc1ccc(C)c(-c2ccc(Cl)c(Cl)c2)c1/C=C/[C@@H]1C[C@@H](O)CC(=O)O1 | 123 | 13 nM
Cc1cc(C)c(/C=C/[C@@H]2C[C@@H](O)CC(=O)O2)c(-c2ccc(F)c(C)c2)c1 (stereo in doubt; 110) [listing 2 of 2 here] | 171 | 
Cc1cc(C)c(/C=C/[C@@H]2C[C@@H](O)CC(=O)O2)c(-c2ccc(Cl)c(Cl)c2)c1 | 175 | 8 nM
Cc1cc(F)ccc1-c1cc(Cl)cc(Cl)c1/C=C/[C@@H]1C[C@@H](O)CC(=O)O1 | 33 | 36 nM
O=C1C[C@H](O)C[C@@H](/C=C/c2c(Cl)cc(Cl)cc2CCc2ccccc2)O1 | 2.8 | 430 nM
Cc1cc(C)cc(-c2cc(C)cc(C)c2/C=C/[C@@H]2C[C@@H](O)CC(=O)O2)c1 | 80 | 15 nM
Cc1cc(C)c(/C=C/[C@@H]2C[C@@H](O)CC(=O)O2)c(/C=C/c2ccc(Cl)cc2)c1 | 2.4 | 630 nM
Cc1cc(C)c(/C=C/[C@@H]2C[C@@H](O)CC(=O)O2)c(-c2ccc(F)c(CO)c2)c1 | 26.5 | 49 nM
O=C1C[C@H](O)CC(CCc2c(Cl)cc(Cl)cc2-c2ccccc2)O1 (some centres undefined) | 18 | 100 nM
Cc1cc(C)c(/C=C/[C@@H]2C[C@@H](O)CC(=O)O2)c(-c2ccc(F)cc2)c1 | 96 | 13 nM

Further lines, results first:

Relative potency [1] | IC50 [2] | Compound
100 | 29 nM | Cc1cc(-c2cc(Cl)cc(Cl)c2/C=C/[C@@H]2C[C@@H](O)CC(=O)O2)ccc1F
30 | 44 nM | CCc1cccc(-c2cc(Cl)cc(Cl)c2/C=C/[C@@H]2C[C@@H](O)CC(=O)O2)c1
26 | 80 nM | O=C1C[C@H](O)C[C@@H](/C=C/c2c(Cl)cc(Cl)cc2-c2ccccc2)O1
100 |  | O=C1C[C@H](O)C[C@@H](/C=C/c2c(Cl)cc(Cl)cc2-c2ccc(F)cc2)O1 (stereo in doubt; 100) [listing 2 of 2 here]
 | 260 nM | O=C1C[C@H](O)C[C@@H](/C=C/c2c(Cl)cc(Cl)cc2-c2ccc(F)cc2)O1 (stereo in doubt; 100(i)i) [listing 1 of 2 here]
116 | 25 nM | O=C1C[C@H](O)C[C@@H](/C=C/c2c(Cl)cc(Cl)cc2-c2ccc(Cl)c(Cl)c2)O1
5 |  | O=C1C[C@H](O)C[C@@H](/C=C/c2c(Cl)cc(Cl)cc2-c2ccc(F)cc2)O1 (stereo in doubt; 100(i)i) [listing 2 of 2 here]
11 | 190 nM | Cc1ccc(-c2cc(Cl)cc(Cl)c2/C=C/[C@@H]2C[C@@H](O)CC(=O)O2)cc1
38.6 | 70 nM | O=C1C[C@H](O)C[C@@H](/C=C/c2c(Cl)cc(Cl)cc2-c2cccc(F)c2)O1
 | 5 nM | O=C1C[C@H](O)C[C@@H](/C=C/c2c(Cl)cc(Cl)cc2-c2ccc(F)cc2)O1 (stereo in doubt; 100(+)h) [listing 1 of 2 here]
94 | 16 nM | Cc1cccc(-c2cc(Cl)cc(Cl)c2/C=C/[C@@H]2C[C@@H](O)CC(=O)O2)c1
26 | 50 nM | COc1cccc(-c2cc(Cl)cc(Cl)c2/C=C/[C@@H]2C[C@@H](O)CC(=O)O2)c1
280 |  | O=C1C[C@H](O)C[C@@H](/C=C/c2c(Cl)cc(Cl)cc2-c2ccc(F)cc2)O1 (stereo in doubt; 100(+)h) [listing 2 of 2 here]
3.2 | 370 nM | Cc1ccccc1-c1cc(Cl)cc(Cl)c1/C=C/[C@@H]1C[C@@H](O)CC(=O)O1
